# Tests used:
# [1] = target: T1, Peroxisome proliferator-activated receptor gamma (Mus musculus) (UniProt P37238); experiment: Agonist activity at mouse PPARgamma expressed in HEK293 cells co-expressing with Gal4 reporter vector assessed as fold activation after 24 hrs by dual-luciferase reporter assay; assay type: cell-based
# T1 sequence (whole entry): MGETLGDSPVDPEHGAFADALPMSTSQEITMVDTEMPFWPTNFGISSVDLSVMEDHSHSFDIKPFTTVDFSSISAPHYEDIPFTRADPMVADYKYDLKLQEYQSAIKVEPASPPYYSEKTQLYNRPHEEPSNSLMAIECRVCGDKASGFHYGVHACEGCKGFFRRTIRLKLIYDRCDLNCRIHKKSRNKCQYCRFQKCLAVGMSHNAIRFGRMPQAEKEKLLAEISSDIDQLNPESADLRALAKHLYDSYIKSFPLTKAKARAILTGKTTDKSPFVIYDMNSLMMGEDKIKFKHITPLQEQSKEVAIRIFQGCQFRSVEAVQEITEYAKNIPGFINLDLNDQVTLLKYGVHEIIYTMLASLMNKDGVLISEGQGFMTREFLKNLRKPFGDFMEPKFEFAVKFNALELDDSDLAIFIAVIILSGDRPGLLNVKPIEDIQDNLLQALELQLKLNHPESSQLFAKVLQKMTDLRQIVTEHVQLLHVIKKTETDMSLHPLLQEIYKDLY
# Procedure, shortened: (§1)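 HEK-293 cells grown in DMEM with 10% FBS at 37 °C under 5% CO2 and plated at 1 × 10^4 cells/well. Cells co-transfected with pCMX-Gal-mPPARγ-LBD and MH100×4TK-Luc reporter, using Renilla as internal control. Compounds added at a range of concentrations for 24 h, then dual-luciferase read-out. EC50 is the concentration giving half-maximal fold activation; Emax is the maximal fold activation. Means ± SD from four independent experiments.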
# [2] = target: T2, Peroxisome proliferator-activated receptor gamma (Mus musculus, UniProt P37238); experiment: Agonist activity at mouse PPARgamma expressed in HEK293 cells co-expressing with Gal4 reporter vector after 24 hrs by dual-luciferase reporter assay; assay type: cell-based; procedure, shortened: as §1
# T2 sequence (P37238 whole entry): T1 sequence (whole entry)
# [3] = Inhibition of Saccharomyces cerevisiae alpha-glucosidase
SMILES,Emax [1],EC50 [2],IC50 [3]
C=C1[C@@H](CC/C(C)=C/CO)[C@@]2(C)CCC[C@](C)(C(=O)O)[C@@H]2[C@H](OC(=O)c2ccccc2)[C@H]1OC(C)=O,24.7,0.9 µM,
C=C1[C@@H](CC/C(C)=C/CO)[C@@]2(C)CCC[C@](C)(C(=O)O)[C@@H]2[C@H](OC(=O)c2ccccc2)[C@H]1O,,> 100 µM,
C[C@H]1O[C@H](O[C@H]2[C@H](O)[C@@H](O)[C@@H](O[C@H]3[C@H](O)[C@@H](O)C(O)O[C@@H]3CO)O[C@@H]2CO)[C@H](O)[C@@H](O)[C@@H]1N[C@H]1C=C(CO)[C@@H](O)[C@H](O)[C@H]1O (some centres undefined) [ACARBOSE],,,3760 µM
COc1ccc(-c2oc3cc(O)cc(O)c3c(=O)c2O[C@@H]2O[C@H](COC(=O)/C=C/c3ccc(O)cc3)[C@@H](O)[C@H](O)[C@H]2O)cc1OC,,> 100 µM,
COc1c(O)cc2oc(-c3ccc(O)cc3)cc(=O)c2c1O [HISPIDULIN],11.3,7.3 µM,
C=C1C[C@@H](OC(=O)c2ccccc2)[C@@H]2[C@](C)(CCC[C@@]2(C)C(=O)O)[C@@H]1CC/C(C)=C/CO [SCOPARIC ACID A],,> 100 µM,
O=c1cc(-c2ccc(O)cc2)oc2c([C@@H]3OC[C@H](O)[C@H](O)[C@H]3O)c(O)cc(O)c12,,> 100 µM,
COc1ccc(-c2cc(=O)c3c(O)c(OC)c(O[C@@H]4O[C@H](CO[C@@H]5O[C@@H](C)[C@H](O)[C@@H](O)[C@H]5O)[C@@H](O)[C@H](O)[C@H]4O)cc3o2)cc1 [PECTOLINARIN],,> 100 µM,
O=c1cc(-c2ccc(O)c(O)c2)oc2cc(O)cc(O)c12 [LUTEOLIN],7.6,2.3 µM,
CN(CCOc1ccc(CC2SC(=O)NC2=O)cc1)c1ccccn1 (centres undefined),11.8,,
COc1c(O[C@@H]2O[C@H](CO)[C@@H](O)[C@H](O)[C@H]2O)cc2oc(-c3ccc(O)cc3)cc(=O)c2c1O [HISPIDULOSIDE],,> 100 µM,
C=C(C)[C@@H]1CC[C@]2(C(=O)O)CC[C@]3(C)[C@H](CC[C@@H]4[C@@]5(C)CC[C@H](O)C(C)(C)[C@@H]5CC[C@]43C)[C@@H]12 [BETULINIC ACID],,> 100 µM,
O=c1cc(-c2ccc(O)cc2)oc2cc(O)c(O)c(O)c12 [SCUTELLAREIN],3.4,16.4 µM,
COc1ccc(-c2cc(=O)c3c(O)c(OC)c(O)c(OC)c3o2)cc1O,2,4.3 µM,
O=c1cc(-c2ccc(O)cc2)oc2cc(O)cc(O)c12 [APIGENIN],3.4,24.9 µM,
CC(=O)O[C@@H]1[C@@H](OC(=O)c2ccccc2)[C@@H]2[C@](C)(CCC[C@@]2(C)C(=O)O)[C@H](CC/C(C)=C/CO)[C@@]12CO2,,> 100 µM,
C[C@@]12CC[C@]3(C1)[C@H](CC2=O)C[C@@H](OC(=O)c1ccccc1)[C@@H]1[C@]3(C)CCC[C@]1(C)C(=O)O [4-EPI-SCOPADULCIC ACID B],,> 100 µM,14.6 µM

# — ChEMBL document CHEMBL3351408, “Bioactive diterpenoids and flavonoids from the aerial parts of Scoparia dulcis” (J Nat Prod, 2014)
